# Activity calls are given as the source filed them. The rule behind the calls is not given here.
# Columns and labels:
# Format in all cases: functional
# [1] = test system: Aspergillus flavus; test: Antifungal activity against Aspergillus flavus up to 24 hrs
# Procedure, shortened: (§1)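 MFC in tubes of standardized spore suspension (10⁴ CFU/mL) of clinical isolates, each dosed with compound at increasing concentrations starting from the MIC. Controls: solvent at its highest level, and fluconazole. CFU counted and viability checked at intervals over 0–24 h. MFC is the lowest concentration killing about 99% of viable CFU.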
# [2] = test system: Candida albicans; test: Antifungal activity against Candida albicans up to 24 hrs; procedure, shortened: as §1
# [3] = test system: Candida albicans; test: Antifungal activity against Candida albicans at 300 ppm; settings: for zone of inhibition at 300 ppm: read-out: DIZ
# Procedure, shortened: (§2)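 Agar well diffusion against clinical isolates (A. flavus mold; C. albicans yeast); standardized spore suspension 10⁴ CFU/mL. Compounds dissolved in DMSO as a parent stock, diluted to test levels (100, 300, 500, 1000 ppm).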
# [4] = test system: Aspergillus flavus; test: Antifungal activity against Aspergillus flavus at 500 ppm; settings: for zone of inhibition at 500 ppm: read-out: DIZ; procedure, shortened: as §2
# [5] = test system: Candida albicans; test: Antifungal activity against Candida albicans at 100 ppm; settings: for zone of inhibition at 100 ppm: read-out: DIZ; procedure, shortened: as §2
# [6] = test system: Aspergillus flavus; test: Antifungal activity against Aspergillus flavus at 300 ppm; settings: for zone of inhibition at 300 ppm: read-out: DIZ; procedure, shortened: as §2
# [7] = test system: Aspergillus flavus; test: Antifungal activity against Aspergillus flavus by agar diffusion technique
# Procedure, shortened: (§3)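 Clinical isolates (A. flavus mold; C. albicans yeast), spore suspension standardized at 10⁴ CFU/mL. DMSO stocks diluted to a concentration series. Approximate MIC by agar diffusion (well technique), taken as the concentration giving minimal inhibition around the well.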
# [8] = test system: Aspergillus flavus; test: Antifungal activity against Aspergillus flavus at 100 ppm
# Procedure, shortened: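 Clinical isolate of A. flavus (mold) tested by agar diffusion, well technique, using a standardized spore suspension of 10⁴ CFU/mL. Compounds were dissolved in dimethylsulphoxide and diluted from a parent stock.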
# [9] = test system: Candida albicans; test: Antifungal activity against Candida albicans at 500 ppm; settings: for zone of inhibition at 500 ppm: read-out: DIZ; procedure, shortened: as §2
# [10] = test system: Candida albicans; test: Antifungal activity against Candida albicans at 1000 ppm; settings: read-out: DIZ; procedure, shortened: as §2
# [11] = test system: Candida albicans; test: Antifungal activity against Candida albicans by agar diffusion technique; procedure, shortened: as §3
# [12] = test system: Aspergillus flavus; test: Antifungal activity against Aspergillus flavus at 1000 ppm; settings: for zone of inhibition at 1000 ppm: read-out: DIZ; procedure, shortened: as §2
SMILES,MFC [1],MFC [2],zone of inhibition at 300 ppm [3],zone of inhibition at 500 ppm [4],zone of inhibition at 100 ppm [5],zone of inhibition at 300 ppm [6],MIC [7],diameter of the inhibition zone (DIZ) [8],zone of inhibition at 500 ppm [9],zone of inhibition at 1000 ppm [10],MIC [11],zone of inhibition at 1000 ppm [12],diameter of the inhibition zone (DIZ) [4],diameter of the inhibition zone (DIZ) [6],diameter of the inhibition zone (DIZ) [3],diameter of the inhibition zone (DIZ) [5],diameter of the inhibition zone (DIZ) [12],diameter of the inhibition zone (DIZ) [9]
O=C(CSc1nnc2sc3ccccc3n12)N(C(=O)NC1CCCCC1)C1CCCCC1,500 µg/mL,inactive,< 10 mm,10 mm,< 10 mm,< 10 mm,300 µg/mL,inactive,10 mm,> 16 mm,100 µg/mL,> 16 mm,,,,,,
COC(=O)[C@H](Cc1ccc(O)cc1)NC(=O)CSc1nnc2sc3ccccc3n12,inactive,inactive,< 10 mm,,< 10 mm,,1000 µg/mL,inactive,> 16 mm,> 16 mm,100 µg/mL,< 10 mm,inactive,inactive,,,,
COC(=O)[C@H](CC(C)C)NC(=O)CSc1nnc2sc3ccccc3n12,inactive,inactive,,,,,inactive,inactive,< 10 mm,10 mm,500 µg/mL,,inactive,inactive,inactive,inactive,inactive,
O=C(O)CCSc1nnc2sc3ccccc3n12,inactive,inactive,< 10 mm,< 10 mm,,,500 µg/mL,inactive,10 mm,> 16 mm,300 µg/mL,10 mm,,inactive,,inactive,,
CCOC(=O)CSc1nnc2sc3ccccc3n12,inactive,inactive,,,,,inactive,inactive,< 10 mm,10 mm,500 µg/mL,,inactive,inactive,inactive,inactive,inactive,
COC(=O)[C@H](CCSC)NC(=O)CSc1nnc2sc3ccccc3n12,inactive,inactive,,,,,inactive,inactive,,< 10 mm,1000 µg/mL,,inactive,inactive,inactive,inactive,inactive,inactive
COC(=O)CNC(=O)CSc1nnc2sc3ccccc3n12,inactive,inactive,,,,,1000 µg/mL,inactive,< 10 mm,10 mm,500 µg/mL,< 10 mm,inactive,inactive,inactive,inactive,,
COC(=O)CCNC(=O)CSc1nnc2sc3ccccc3n12,inactive,inactive,,,,,inactive,inactive,,< 10 mm,1000 µg/mL,< 10 mm,inactive,inactive,inactive,inactive,,inactive
Sc1nnc2sc3ccccc3n12,500 µg/mL,500 µg/mL,10 mm,10 mm,< 10 mm,< 10 mm,300 µg/mL,inactive,> 16 mm,> 16 mm,100 µg/mL,> 16 mm,,,,,,
